Consider three molecules from ChEMBL document CHEMBL4118021, “Studies of TAK1-centered polypharmacology with novel covalent TAK1 inhibitors” (Bioorg Med Chem, 2017).

Holding throughout (format): cell-based
For experiment [1], the target named is T1, Serine/threonine-protein kinase LATS2 (Homo sapiens) (UniProt Q9NRM7).
T1 sequence (whole entry): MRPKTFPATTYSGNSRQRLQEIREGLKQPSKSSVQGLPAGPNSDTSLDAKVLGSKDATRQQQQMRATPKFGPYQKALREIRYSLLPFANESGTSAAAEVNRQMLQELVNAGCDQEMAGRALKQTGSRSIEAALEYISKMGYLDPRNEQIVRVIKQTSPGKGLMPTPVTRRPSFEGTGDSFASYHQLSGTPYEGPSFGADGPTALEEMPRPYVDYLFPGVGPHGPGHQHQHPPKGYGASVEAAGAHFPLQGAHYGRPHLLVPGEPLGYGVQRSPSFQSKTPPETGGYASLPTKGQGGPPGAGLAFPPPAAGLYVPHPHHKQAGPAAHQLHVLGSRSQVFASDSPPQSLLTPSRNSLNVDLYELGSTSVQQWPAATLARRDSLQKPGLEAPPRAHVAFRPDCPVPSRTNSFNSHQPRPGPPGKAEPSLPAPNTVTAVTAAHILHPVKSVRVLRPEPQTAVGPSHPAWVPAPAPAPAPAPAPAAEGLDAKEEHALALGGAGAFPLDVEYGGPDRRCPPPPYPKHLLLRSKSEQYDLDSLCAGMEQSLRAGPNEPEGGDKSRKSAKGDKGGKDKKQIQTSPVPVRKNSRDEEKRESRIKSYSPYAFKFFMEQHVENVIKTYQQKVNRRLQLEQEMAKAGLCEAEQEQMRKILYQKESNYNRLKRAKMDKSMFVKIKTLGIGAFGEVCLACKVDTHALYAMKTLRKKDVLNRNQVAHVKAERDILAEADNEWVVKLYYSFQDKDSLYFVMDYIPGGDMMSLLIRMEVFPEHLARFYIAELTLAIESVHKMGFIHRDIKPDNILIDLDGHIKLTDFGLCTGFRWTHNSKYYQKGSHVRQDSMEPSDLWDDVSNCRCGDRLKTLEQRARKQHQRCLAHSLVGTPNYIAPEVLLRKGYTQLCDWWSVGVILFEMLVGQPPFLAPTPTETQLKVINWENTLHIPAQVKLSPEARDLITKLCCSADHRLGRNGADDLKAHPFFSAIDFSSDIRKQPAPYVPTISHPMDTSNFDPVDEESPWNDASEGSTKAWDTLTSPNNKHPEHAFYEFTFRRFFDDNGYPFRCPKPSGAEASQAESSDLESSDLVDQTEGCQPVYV
Put plainly: Inhibition of LATS2 in human SKCO1 cells at 1 uM after 4 hrs using biotin labeled DIKPDNILIDLDGHIK probe by mass-spectrometric analysis relative to control.

Experiment [2] has as its target Serine/threonine-protein kinase 10 (Homo sapiens) (UniProt O94804). Put plainly: Inhibition of LOK in human SKCO1 cells at 1 uM after 4 hrs using biotin labeled DLKAGNVLMTLEGDIR probe by mass-spectrometric analysis relative to control.
The target in experiment [3] is T2, Calcium/calmodulin-dependent protein kinase type IV (Homo sapiens) (UniProt Q16566).
T2 sequence (whole entry): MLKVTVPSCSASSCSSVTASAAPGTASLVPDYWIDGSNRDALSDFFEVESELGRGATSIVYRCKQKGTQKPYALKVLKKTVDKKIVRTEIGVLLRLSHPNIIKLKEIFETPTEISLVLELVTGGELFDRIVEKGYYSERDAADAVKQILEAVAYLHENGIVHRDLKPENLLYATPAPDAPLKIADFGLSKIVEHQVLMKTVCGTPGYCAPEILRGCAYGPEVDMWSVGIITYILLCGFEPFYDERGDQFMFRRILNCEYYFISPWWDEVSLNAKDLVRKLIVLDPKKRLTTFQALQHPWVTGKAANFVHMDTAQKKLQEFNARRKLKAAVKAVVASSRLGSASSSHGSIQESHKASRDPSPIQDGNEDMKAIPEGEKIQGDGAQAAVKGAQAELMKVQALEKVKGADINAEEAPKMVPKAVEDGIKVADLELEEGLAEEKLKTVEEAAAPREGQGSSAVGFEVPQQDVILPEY
Put plainly: Inhibition of CaMK4 in human SKCO1 cells at 1 uM after 4 hrs using biotin labeled DLKPENLLYATPAPDAPLK probe by mass-spectrometric analysis relative to control.

Experiment [4] addresses Serine/threonine-protein kinase PAK 2 (Homo sapiens) (UniProt Q13177). The experiment is described as follows: Inhibition of PAK2 in human SKCO1 cells at 1 uM after 4 hrs using biotin labeled IGQGASGTVFTATDVALGQEVAIKQINLQK probe by mass-spectrometric analysis relative to control. The method in brief:
(§1)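 Live SK-CO-1 cells exposed to compound at 1 μM or DMSO for 4 h (KiNativ). Lysates then labeled with lysine-reactive ATP/ADP-biotin probe, and probe-labeled kinase peptides quantified by mass spectrometry. Percent inhibition of probe-dependent recovery calculated relative to DMSO-treated cells.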

Experiment [5] addresses Glycogen synthase kinase-3 alpha (Homo sapiens) (UniProt P49840). The experiment is described as follows: Inhibition of GSK3A in human SKCO1 cells at 1 uM after 4 hrs using biotin labeled DIKPQNLLVDPDTAVLK probe by mass-spectrometric analysis relative to control.
Experiment [6] has as its target Cyclin-dependent kinase 17 (Homo sapiens) (UniProt Q00537). The experiment is described as follows: Inhibition of PCTAIRE2 in human SKCO1 cells at 1 uM after 4 hrs using biotin labeled SKLTENLVALKEIR probe by mass-spectrometric analysis relative to control. The method in brief: as §1
Experiment [7] concerns the target Serine/threonine-protein kinase VRK2 (Homo sapiens) (UniProt Q86Y07). Put plainly: Inhibition of VRK2 in human SKCO1 cells at 1 uM after 4 hrs using biotin labeled MLDVLEYIHENEYVHGDIKAANLLLYK probe by mass-spectrometric analysis relative to control. The method in brief: as §1

Cyclin-dependent kinase 17 (Homo sapiens), sequence (Q00537 whole entry, looked up): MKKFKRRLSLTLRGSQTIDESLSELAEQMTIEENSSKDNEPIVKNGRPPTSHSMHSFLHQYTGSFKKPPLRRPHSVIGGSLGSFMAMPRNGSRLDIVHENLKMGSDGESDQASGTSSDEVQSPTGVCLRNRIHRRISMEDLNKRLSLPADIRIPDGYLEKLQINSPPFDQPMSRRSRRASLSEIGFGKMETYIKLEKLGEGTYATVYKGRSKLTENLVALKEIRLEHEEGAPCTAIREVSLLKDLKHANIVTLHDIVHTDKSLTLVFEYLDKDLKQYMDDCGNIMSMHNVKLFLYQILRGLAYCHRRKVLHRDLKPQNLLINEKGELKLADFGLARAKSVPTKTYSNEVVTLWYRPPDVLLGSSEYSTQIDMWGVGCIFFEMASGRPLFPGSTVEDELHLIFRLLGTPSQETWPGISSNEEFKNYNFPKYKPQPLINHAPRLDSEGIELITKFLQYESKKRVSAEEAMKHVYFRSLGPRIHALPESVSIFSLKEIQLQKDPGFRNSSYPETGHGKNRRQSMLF
Serine/threonine-protein kinase 10 (Homo sapiens), sequence (O94804 whole entry, looked up): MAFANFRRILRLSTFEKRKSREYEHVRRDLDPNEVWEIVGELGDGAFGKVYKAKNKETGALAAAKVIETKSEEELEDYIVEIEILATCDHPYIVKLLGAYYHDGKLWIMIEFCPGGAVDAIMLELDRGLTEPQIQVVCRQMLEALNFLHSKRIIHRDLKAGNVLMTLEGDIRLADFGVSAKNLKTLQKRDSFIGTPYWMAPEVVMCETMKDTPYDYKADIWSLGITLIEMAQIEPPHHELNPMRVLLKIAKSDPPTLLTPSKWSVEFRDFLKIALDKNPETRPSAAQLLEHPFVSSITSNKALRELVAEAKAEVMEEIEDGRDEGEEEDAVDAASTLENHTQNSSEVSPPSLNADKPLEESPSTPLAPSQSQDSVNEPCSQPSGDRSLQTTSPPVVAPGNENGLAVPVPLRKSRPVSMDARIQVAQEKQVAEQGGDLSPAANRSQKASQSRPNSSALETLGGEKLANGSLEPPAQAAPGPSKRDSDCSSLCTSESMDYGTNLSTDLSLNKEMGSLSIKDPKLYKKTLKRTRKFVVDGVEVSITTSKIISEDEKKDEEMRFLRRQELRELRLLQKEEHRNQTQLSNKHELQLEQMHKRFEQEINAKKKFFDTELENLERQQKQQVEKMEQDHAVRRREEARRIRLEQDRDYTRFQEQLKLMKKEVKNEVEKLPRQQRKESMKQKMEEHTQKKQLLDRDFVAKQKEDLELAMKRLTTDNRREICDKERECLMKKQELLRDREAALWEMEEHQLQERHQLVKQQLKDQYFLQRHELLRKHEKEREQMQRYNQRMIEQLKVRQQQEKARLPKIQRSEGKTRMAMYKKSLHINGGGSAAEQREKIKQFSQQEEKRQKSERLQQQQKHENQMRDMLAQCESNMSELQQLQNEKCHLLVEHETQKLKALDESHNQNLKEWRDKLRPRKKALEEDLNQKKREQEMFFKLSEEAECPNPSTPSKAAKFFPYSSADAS
Serine/threonine-protein kinase PAK 2 (Homo sapiens), sequence (Q13177 whole entry): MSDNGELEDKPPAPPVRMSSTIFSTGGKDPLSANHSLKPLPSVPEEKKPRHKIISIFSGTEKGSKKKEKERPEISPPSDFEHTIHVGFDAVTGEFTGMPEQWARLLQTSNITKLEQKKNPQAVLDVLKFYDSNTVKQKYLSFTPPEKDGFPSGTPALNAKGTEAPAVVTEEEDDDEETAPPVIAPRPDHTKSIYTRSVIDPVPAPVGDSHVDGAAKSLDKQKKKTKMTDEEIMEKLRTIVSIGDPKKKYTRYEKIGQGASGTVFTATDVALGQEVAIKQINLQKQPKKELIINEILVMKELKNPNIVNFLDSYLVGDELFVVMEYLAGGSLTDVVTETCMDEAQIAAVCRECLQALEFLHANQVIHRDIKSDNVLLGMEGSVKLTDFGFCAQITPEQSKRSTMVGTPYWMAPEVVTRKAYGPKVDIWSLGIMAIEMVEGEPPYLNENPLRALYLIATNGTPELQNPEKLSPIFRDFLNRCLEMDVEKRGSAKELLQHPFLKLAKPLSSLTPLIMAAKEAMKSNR
Glycogen synthase kinase-3 alpha (Homo sapiens), sequence (P49840 2-483 limits assumed): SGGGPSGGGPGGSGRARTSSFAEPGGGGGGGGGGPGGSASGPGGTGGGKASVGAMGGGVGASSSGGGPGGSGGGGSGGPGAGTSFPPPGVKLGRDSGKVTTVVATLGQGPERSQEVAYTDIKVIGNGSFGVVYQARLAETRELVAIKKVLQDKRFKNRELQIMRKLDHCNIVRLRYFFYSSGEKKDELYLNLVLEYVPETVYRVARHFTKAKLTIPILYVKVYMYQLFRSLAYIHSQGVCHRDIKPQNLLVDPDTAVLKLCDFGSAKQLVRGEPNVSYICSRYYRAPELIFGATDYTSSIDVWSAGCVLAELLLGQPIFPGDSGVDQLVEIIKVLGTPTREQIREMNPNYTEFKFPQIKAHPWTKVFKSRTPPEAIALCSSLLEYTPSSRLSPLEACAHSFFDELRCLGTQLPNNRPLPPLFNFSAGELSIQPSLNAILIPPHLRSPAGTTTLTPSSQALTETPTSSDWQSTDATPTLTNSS
Serine/threonine-protein kinase VRK2 (Homo sapiens), sequence (Q86Y07 whole entry): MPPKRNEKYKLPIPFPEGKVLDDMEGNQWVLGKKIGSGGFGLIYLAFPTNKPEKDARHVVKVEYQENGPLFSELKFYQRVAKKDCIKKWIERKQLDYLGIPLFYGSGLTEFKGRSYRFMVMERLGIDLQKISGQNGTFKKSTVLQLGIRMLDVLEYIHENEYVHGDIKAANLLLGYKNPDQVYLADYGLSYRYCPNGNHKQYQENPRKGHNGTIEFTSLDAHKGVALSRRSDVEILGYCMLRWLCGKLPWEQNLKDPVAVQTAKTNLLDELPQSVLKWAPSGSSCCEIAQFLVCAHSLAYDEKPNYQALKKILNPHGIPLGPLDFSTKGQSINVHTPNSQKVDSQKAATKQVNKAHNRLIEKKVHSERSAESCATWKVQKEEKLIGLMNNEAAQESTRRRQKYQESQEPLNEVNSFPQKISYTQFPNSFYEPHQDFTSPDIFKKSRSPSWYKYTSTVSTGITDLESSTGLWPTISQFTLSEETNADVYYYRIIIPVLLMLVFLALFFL

As a reminder, the inhibition is the drop in the measured response relative to a control, in per cent. With `C=CC(=O)Nc1ccccc1Oc1nc(Nc2cnn(CCOC)c2)ncc1Cl`, the inhibition in experiment [1] was 6.7%; in experiment [2], 11.6%; in experiment [3], -7.4%; in experiment [4], 3%; in experiment [5], 15.2%; in experiment [6], 21.9%. In experiment [7], the inhibition amounted to 3.6%.

Take `C=CC(=O)Nc1ccccc1Nc1nc(Nc2ccc(N3CCN(C)CC3)cc2)ncc1Cl`: the inhibition in experiment [1] was 40.7%; in experiment [2] it was 40.4%; in experiment [3], -2.6%; in experiment [4], -8.6%; in experiment [5] it was -2.8%; in experiment [6], 3.7%. Moreover, the inhibition in experiment [7] was 10.3%.

As to `COc1cc(O)c2c(c1)/C=C/C[C@H](O)[C@H](O)C(=O)/C=C\C[C@H](C)OC2=O`, the inhibition was -0.3% in experiment [1]; 21.4% in experiment [2]; 30.6% in experiment [3]; -3.9% in experiment [4]; 4.3% in experiment [5]; 21.2% in experiment [6]. Also, the inhibition in experiment [7] worked out at 20.4%.
